# Tests used:
# Format in all cases: functional
# Escherichia coli [1] = assay: Antibacterial activity against marA-overproducing Escherichia coli CR1000 harboring inactivated metL gene assessed as MarA-mediated multidrug resistance level by measuring fold change in MIC relative to MarA-deficient Escherichia coli CR2000
# Outline: (§1)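 Each inactivated gene was transferred into both the ΔmarR (CR1000) and the ΔmarRA (CR2000) BW25113 backgrounds. Each derivative was grown overnight in LB and tested by Etest on Mueller-Hinton plates, read after 20 h at 37°C, against cefoxitin, norfloxacin, chloramphenicol and minocycline. The MarA-mediated level compares the MIC in the ΔmarR derivative with the MIC in the matching ΔmarRA derivative.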
# Escherichia coli [2] = assay: Antibacterial activity against marA-overproducing Escherichia coli CR1000 harboring inactivated metV gene assessed as MarA-mediated multidrug resistance level by measuring fold change in MIC relative to MarA-deficient Escherichia coli CR2000; outline: as §1
# Escherichia coli [3] = assay: Antibacterial activity against marA-overproducing Escherichia coli CR1000 harboring inactivated nikD gene assessed as MarA-mediated multidrug resistance level by measuring fold change in MIC relative to MarA-deficient Escherichia coli CR2000; outline: as §1
# Escherichia coli [4] = assay: Antibacterial activity against marA-overproducing Escherichia coli CR1000 harboring inactivated cspGp gene assessed as MarA-mediated multidrug resistance level by measuring fold change in MIC relative to MarA-deficient Escherichia coli CR2000; outline: as §1
# Escherichia coli [5] = assay: Antibacterial activity against MarA-deficient Escherichia coli CR2000 after 20 hrs by Etest method; conditions: CR2000, 20 h
# Outline: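 Overnight LB-grown cultures (37°C, agitation) of the ΔmarRA strain (BW25113 background) tested on Mueller-Hinton plates with Etest strips per manufacturer's instructions. MIC read after 20 h at 37°C.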
# Escherichia coli [6] = assay: Antibacterial activity against marA-overproducing Escherichia coli CR1000 harboring inactivated yfdG gene assessed as MarA-mediated multidrug resistance level by measuring fold change in MIC relative to MarA-deficient Escherichia coli CR2000; outline: as §1
# Escherichia coli [7] = assay: Antibacterial activity against marA-overproducing Escherichia coli CR1000 harboring inactivated degP gene assessed as MarA-mediated multidrug resistance level by measuring fold change in MIC relative to MarA-deficient Escherichia coli CR2000; outline: as §1
# Escherichia coli [8] = assay: Antibacterial activity against marA-overproducing Escherichia coli CR1000 harboring inactivated pcnB gene assessed as MarA-mediated multidrug resistance level by measuring fold decrease in MIC relative to MarA-deficient Escherichia coli CR2000; set-up: scale not given: the % may be the effect or the level left; outline: as §1
# Escherichia coli [9] = assay: Antibacterial activity against marA-overproducing Escherichia coli CR1000 harboring inactivated tolC gene assessed as MarA-mediated multidrug resistance level by measuring fold decrease in MIC relative to MarA-deficient Escherichia coli CR2000; set-up: scale not given: the % may be the effect or the level left; outline: as §1
# Escherichia coli [10] = assay: Antibacterial activity against marA-overproducing Escherichia coli CR1000 harboring inactivated damX gene assessed as MarA-mediated multidrug resistance level by measuring fold decrease in MIC relative to MarA-deficient Escherichia coli CR2000; set-up: scale not given: the % may be the effect or the level left; outline: as §1
# Escherichia coli [11] = assay: Antibacterial activity against marA-overproducing Escherichia coli CR1000 harboring inactivated acrB gene assessed as MarA-mediated multidrug resistance level by measuring fold decrease in MIC relative to MarA-deficient Escherichia coli CR2000; set-up: scale not given: the % may be the effect or the level left; outline: as §1
# Escherichia coli [12] = assay: Antibacterial activity against marA-overproducing Escherichia coli CR1000 harboring inactivated appA gene assessed as MarA-mediated multidrug resistance level by measuring fold change in MIC relative to MarA-deficient Escherichia coli CR2000; outline: as §1
# Escherichia coli [13] = assay: Antibacterial activity against marA-overproducing Escherichia coli CR1000 harboring inactivated recD gene assessed as MarA-mediated multidrug resistance level by measuring fold change in MIC relative to MarA-deficient Escherichia coli CR2000; outline: as §1
# Escherichia coli [14] = assay: Antibacterial activity against marA-overproducing Escherichia coli CR1000 harboring inactivated yniDp gene assessed as MarA-mediated multidrug resistance level by measuring fold change in MIC relative to MarA-deficient Escherichia coli CR2000; outline: as §1
# Escherichia coli [15] = assay: Antibacterial activity against marA-overproducing Escherichia coli CR1000 harboring inactivated maoC gene assessed as MarA-mediated multidrug resistance level by measuring fold change in MIC relative to MarA-deficient Escherichia coli CR2000; outline: as §1
# Escherichia coli [16] = assay: Antibacterial activity against marA-overproducing Escherichia coli CR1000 harboring inactivated crp gene assessed as MarA-mediated multidrug resistance level by measuring fold change in MIC relative to MarA-deficient Escherichia coli CR2000; outline: as §1
# Escherichia coli [17] = assay: Antibacterial activity against marA-overproducing Escherichia coli CR1000 harboring inactivated mhpT gene assessed as MarA-mediated multidrug resistance level by measuring fold change in MIC relative to MarA-deficient Escherichia coli CR2000; outline: as §1
# Escherichia coli [18] = assay: Antibacterial activity against marA-overproducing Escherichia coli CR1000 harboring inactivated cyaA gene assessed as MarA-mediated multidrug resistance level by measuring fold decrease in MIC relative to MarA-deficient Escherichia coli CR2000; set-up: scale not given: the % may be the effect or the level left; outline: as §1
# Escherichia coli [19] = assay: Antibacterial activity against marA-overproducing Escherichia coli CR1000 harboring inactivated ompR gene assessed as MarA-mediated multidrug resistance level by measuring fold change in MIC relative to MarA-deficient Escherichia coli CR2000; outline: as §1
# Escherichia coli [20] = assay: Antibacterial activity against marA-overproducing Escherichia coli CR1000 harboring inactivated yibLp gene assessed as MarA-mediated multidrug resistance level by measuring fold change in MIC relative to MarA-deficient Escherichia coli CR2000; outline: as §1
# Escherichia coli [21] = assay: Antibacterial activity against marA-overproducing Escherichia coli CR1000 harboring inactivated treC gene assessed as MarA-mediated multidrug resistance level by measuring fold change in MIC relative to MarA-deficient Escherichia coli CR2000; outline: as §1
# Escherichia coli [22] = assay: Ratio of MIC for marA-overproducing Escherichia coli CR1000 to MIC for MarA-deficient Escherichia coli CR2000
# Outline: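 MICs measured by Etest on Mueller-Hinton plates, read after 20 h at 37°C, for the ΔmarR strain (constitutive chromosomal marA overexpression) and the ΔmarRA strain (BW25113 background), both grown overnight in LB at 37°C. MarA-mediated MDR expressed as the ΔmarR/ΔmarRA MIC ratio.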
# Escherichia coli [23] = assay: Antibacterial activity against wild-type Escherichia coli BW25113 after 20 hrs by Etest method; conditions: BW25113, 20 h
# Outline: (§2)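 MICs by Etest strips on Mueller-Hinton plates, following the manufacturer's specifications. Cells came from overnight liquid cultures in LB at 37°C with agitation. Plates were read after 20 h at 37°C. Antibiotics tested were cefoxitin, norfloxacin, chloramphenicol and minocycline.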
# Escherichia coli [24] = assay: Antibacterial activity against marA-overproducing Escherichia coli CR1000 harboring inactivated acrA gene assessed as MarA-mediated multidrug resistance level by measuring fold decrease in MIC relative to MarA-deficient Escherichia coli CR2000; set-up: scale not given: the % may be the effect or the level left; outline: as §1
# Escherichia coli [25] = assay: Antibacterial activity against marA-overproducing Escherichia coli CR1000 harboring inactivated ynfE gene assessed as MarA-mediated multidrug resistance level by measuring fold change in MIC relative to MarA-deficient Escherichia coli CR2000; outline: as §1
# Escherichia coli [26] = assay: Antibacterial activity against marA-overproducing Escherichia coli CR1000 harboring inactivated hns gene assessed as MarA-mediated multidrug resistance level by measuring fold decrease in MIC relative to MarA-deficient Escherichia coli CR2000; set-up: scale not given: the % may be the effect or the level left; outline: as §1
# Escherichia coli [27] = assay: Antibacterial activity against MarA-overexpressing Escherichia coli CR1000 after 20 hrs by Etest method; conditions: CR1000, 20 h; outline: as §2
# Escherichia coli [28] = assay: Antibacterial activity against marA-overproducing Escherichia coli CR1000 harboring inactivated alx gene assessed as MarA-mediated multidrug resistance level by measuring fold change in MIC relative to MarA-deficient Escherichia coli CR2000; outline: as §1
SMILES,Activity (Escherichia coli [1]) [%],Activity (Escherichia coli [2]) [%],Activity (Escherichia coli [3]) [%],Activity (Escherichia coli [4]) [%],MIC (Escherichia coli [5]) [µg/mL],Activity (Escherichia coli [6]) [%],Activity (Escherichia coli [7]) [%],Activity (Escherichia coli [8]) [%],Activity (Escherichia coli [9]) [%],Activity (Escherichia coli [10]) [%],Activity (Escherichia coli [11]) [%],Activity (Escherichia coli [12]) [%],Activity (Escherichia coli [13]) [%],Activity (Escherichia coli [14]) [%],Activity (Escherichia coli [15]) [%],Activity (Escherichia coli [16]) [%],Activity (Escherichia coli [17]) [%],Activity (Escherichia coli [18]) [%],Activity (Escherichia coli [19]) [%],Activity (Escherichia coli [20]) [%],also measured
CO[C@@]1(NC(=O)Cc2cccs2)C(=O)N2C(C(=O)O)=C(COC(N)=O)CS[C@@H]21 [CEFOXITIN],120,74,68,54,3.2,68,94,10,0,40,6,68,80,94,100,21,68,43,67,68,Activity (Escherichia coli [21]): 94%; Ratio (Escherichia coli [22]): 3.3; MIC (Escherichia coli [23]): 4 µg/mL; Activity (Escherichia coli [24]): 16%; Activity (Escherichia coli [25]): 94%; Activity (Escherichia coli [26]): 19%; MIC (Escherichia coli [27]): 10.6 µg/mL
O=C(N[C@H](CO)[C@H](O)c1ccc([N+](=O)[O-])cc1)C(Cl)Cl [CHLORAMPHENICOL],100,75,50,93,8.1,93,50,33,0,50,8,93,50,125,75,29,100,46,93,50,Activity (Escherichia coli [28]): 100%; Activity (Escherichia coli [21]): 85%; Ratio (Escherichia coli [22]): 3; MIC (Escherichia coli [23]): 10.7 µg/mL; Activity (Escherichia coli [24]): 8%; Activity (Escherichia coli [25]): 93%; Activity (Escherichia coli [26]): 20%; MIC (Escherichia coli [27]): 23.9 µg/mL
CN(C)c1ccc(O)c2c1C[C@H]1C[C@H]3[C@H](N(C)C)C(O)=C(C(N)=O)C(=O)[C@@]3(O)C(O)=C1C2=O [MINOCYCLINE],100,65,125,75,2.4,65,100,30,40,30,40,100,65,50,40,38,100,32,100,100,Activity (Escherichia coli [28]): 65%; Activity (Escherichia coli [21]): 100%; Ratio (Escherichia coli [22]): 2; MIC (Escherichia coli [23]): 3.3 µg/mL; Activity (Escherichia coli [24]): 40%; Activity (Escherichia coli [25]): 100%; Activity (Escherichia coli [26]): 35%; MIC (Escherichia coli [27]): 4.9 µg/mL
CCn1cc(C(=O)O)c(=O)c2cc(F)c(N3CCNCC3)cc21 [NORFLOXACIN],91,91,68,91,0.07,91,91,23,0,46,9,84,77,77,61,33,91,41,77,68,Activity (Escherichia coli [28]): 68%; Activity (Escherichia coli [21]): 46%; Ratio (Escherichia coli [22]): 3.1; MIC (Escherichia coli [23]): 0.09 µg/mL; Activity (Escherichia coli [24]): 0%; Activity (Escherichia coli [25]): 68%; Activity (Escherichia coli [26]): 23%; MIC (Escherichia coli [27]): 0.21 µg/mL

# From ChEMBL document CHEMBL1687757, “Many chromosomal genes modulate MarA-mediated multidrug resistance in Escherichia coli” (2010)
